Data on four molecules can be found in ChEMBL document CHEMBL3352380, “Development of benzo[d]oxazol-2(3H)-ones derivatives as novel inhibitors of Mycobacterium tuberculosis InhA” (Bioorg Med Chem, 2014).

Data set [1] deals with T1, Enoyl-[acyl-carrier-protein] reductase [NADH] (Mycobacterium tuberculosis) (UniProt P9WGR1).
T1 sequence (whole entry): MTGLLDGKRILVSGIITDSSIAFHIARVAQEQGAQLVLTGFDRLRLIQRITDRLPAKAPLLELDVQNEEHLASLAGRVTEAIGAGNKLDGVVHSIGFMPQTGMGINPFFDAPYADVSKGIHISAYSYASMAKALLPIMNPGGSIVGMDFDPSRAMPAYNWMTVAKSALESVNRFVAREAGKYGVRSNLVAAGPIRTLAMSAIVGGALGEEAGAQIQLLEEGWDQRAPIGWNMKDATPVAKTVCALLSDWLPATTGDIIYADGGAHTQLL
In words: Inhibition of Mycobacterium tuberculosis recombinant His6-tagged InhA expressed in Escherichia coli BL21(DE3) using 2-trans-decenoyl-CoA as substrate at 10 uM incubated for 2 hrs prior to substrate addition by spectrophotometry. The gist of the method: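 His6-InhA expressed in E. coli BL21(DE3) with 0.1 mM IPTG at 18 °C and purified on Ni-NTA. 70 nM enzyme pre-incubated 2 h with inhibitor at 10 µM in 30 mM PIPES, 150 mM NaCl, pH 6.8, 0.5% DMSO, 25 °C. Reaction started with DD-CoA plus NADH and followed at 340 nm. Initial velocity compared with a no-ligand control; triplicate.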

Data set [2] has as its target T2, Enoyl-[acyl-carrier-protein] reductase [NADH] (Mycobacterium tuberculosis, UniProt P9WGR1).
T2 sequence (P9WGR1 whole entry): T1 sequence (whole entry)
Kind of data set: Inhibition of Mycobacterium tuberculosis recombinant His6-tagged InhA expressed in Escherichia coli BL21(DE3) using 2-trans-decenoyl-CoA as substrate incubated for 2 hrs prior to substrate addition by spectrophotometry.

Data set [3] relates to Mycobacterium tuberculosis. In words: Antimicrobial activity against Mycobacterium tuberculosis H37Rv ATCC 27294 after 28 days by two-fold agar dilution method. Type of data set: functional. The following applies: H37Rv ATCC 27294, 672 h. The gist of the method: (§1)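 Two-fold serial dilutions in Middlebrook 7H11 agar with OADC supplement, final 50 to 0.78 µg/mL. Inoculum from fresh 7H11/OADC slants, adjusted to 1 mg/mL wet weight in 0.05% Tween 80 saline and diluted 10^-2 (~10^7 cfu/mL), spotted onto drug-containing agar tubes. Incubated at 37 °C; MIC is the lowest concentration inhibiting growth, read at 28 days.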
For orientation: In agar dilution the substance is mixed into plates at graded concentrations.

Data set [4] relates to Mycobacterium tuberculosis. In words: Antimicrobial activity against Mycobacterium tuberculosis H37Rv ATCC 27294 after 28 days by two-fold agar dilution method in presence of verapamil. The data set is classed as functional. The following applies: H37Rv ATCC 27294, 672 h. The gist of the method:
as §1

The test system of data set [5] is Mycobacterium tuberculosis. Kind of data set: Antimicrobial activity against Mycobacterium tuberculosis H37Rv ATCC 27294 after 28 days by two-fold agar dilution method in presence of piperine. Type of data set: functional. The following applies: H37Rv ATCC 27294, 672 h. The gist of the method: as §1
Data set [6] can be described thus: Cytotoxicity against mouse RAW264.7 cells at 100 uM after 72 hrs by MTT assay. Type of data set: cell-based. The following applies: read-out: INH. The gist of the method:
(§2)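 RAW 264.7 macrophages exposed to compound for 72 h. Viability read as MTT conversion to formazan with a non-radioactive cell proliferation kit, reported as percentage growth inhibition.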

The nature of data set [7]: Cytotoxicity against mouse RAW264.7 cells at 50 uM after 72 hrs by MTT assay. The data set is classed as cell-based. The following applies: read-out: INH. The gist of the method: as §2
On the technique in general: Tetrazolium dyes change colour on reduction, which living cells bring about.

Data set [8] deals with T1, Enoyl-[acyl-carrier-protein] reductase [NADH] (Mycobacterium tuberculosis).

Values after ≈ are worked out from the molar mass of the structure shown.

By inhibition is commonly meant the drop in the measured response relative to a control, in per cent. One may read the IC50 as the concentration that gives 50% inhibition. A word on the MIC: it is the smallest concentration in the dilution series that meets the test's criterion for growth inhibition. As to `O=C(Cn1c(=O)oc2cc([N+](=O)[O-])ccc21)Nc1ncc([N+](=O)[O-])s1`, the inhibition in data set [1] is 82.4%. Also, the IC50 in data set [2] was 5.12 µM. For the same molecule, the minimum inhibitory concentration (MIC) in data set [3] was determined as 17.1 µM (≈ 6.25 µg/mL); in data set [4], 8.55 µM; in data set [5] it was 8.55 µM. Moreover, the cytotoxicity at 72 h, 100 µM in data set [6] came to 43.8%. Besides, the cytotoxicity at 72 h, 50 µM in data set [7] was determined as 20.2%. In data set [8], the Tm is 1.9 °C.

Consider `O=C(Cn1c(=O)oc2cc([N+](=O)[O-])ccc21)NCc1ccccn1`, for which, in data set [1], the inhibition stood at 68.1%. For the same molecule, the IC50 in data set [2] worked out at 8.23 µM. In addition, the results for the MIC in data set [3], in data set [4] and in data set [5] were 76.2 µM (≈ 25 µg/mL), 38.1 µM and 9.51 µM, respectively. The cytotoxicity at 72 h, 100 µM in data set [6] was found to be 33.4%. Also, the cytotoxicity at 72 h, 50 µM in data set [7] is 21.8%.

For `O=C(Cn1c(=O)oc2cc(Cl)ccc21)Nc1nc2ccccc2s1`, the inhibition in data set [1] amounted to 58.2%. For the same molecule, the IC50 in data set [2] stood at 8.9 µM. Also, the figures for the minimum inhibitory concentration (MIC) in data set [3], in data set [4] and in data set [5] were 17.4 µM (≈ 6.25 µg/mL), 8.68 µM and 17.4 µM, respectively. Further, the cytotoxicity at 72 h, 100 µM in data set [6] is 52.5%. Moreover, in data set [7], the cytotoxicity at 72 h, 50 µM came out at 38.7%.

In the case of `O=C(Cn1c(=O)oc2cc([N+](=O)[O-])ccc21)Nc1nc2ccccc2s1`, the inhibition in data set [1] was determined as 60.8%. Besides, the IC50 in data set [2] amounted to 7.62 µM. Further, the results for the MIC in data set [3], in data set [4] and in data set [5] were 33.8 µM (≈ 12.5 µg/mL), 33.8 µM and 33.8 µM, respectively. The cytotoxicity at 72 h, 100 µM in data set [6] was 56.1%. In data set [7], the cytotoxicity at 72 h, 50 µM was 22.7%.
